Data published in ChEMBL document CHEMBL1131316, “Potent antagonists of somatostatin: synthesis and biology” (J Med Chem, 1998).
Positions of bridges follow the written chain, without caps; N, C: chain ends. Non-standard residues stand in square brackets, D forms with d. Residues, ends and D or L forms follow the SMILES beside them. dBip = N[C@H](Cc1ccc(-c2ccccc2)cc1)C(=O)O; dPhe(4-Cl) = N[C@H](Cc1ccc(Cl)cc1)C(=O)O; 2Nal = N[C@@H](Cc1ccc2ccccc2c1)C(=O)O; d2Nal = N[C@H](Cc1ccc2ccccc2c1)C(=O)O; 3Pal = N[C@@H](Cc1cccnc1)C(=O)O

What was measured:
Somatostatin receptor = assay: Compound was tested for in vitro SRIF inhibition of GH release in rats; type: functional
Outline: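 Adult male rat anterior pituitary cells, dispersed with trypsin/DNase, cultured 4-5 days. Then 3 h at 37 °C in medium 199 with 1% BSA, GHRH(1-29)NH2 1 nM and SRIF 1 nM, with analogue at six doses (up to 10 µM, some to 100 µM), triplicate wells. GH in medium measured by double-antibody RIA. Antagonist IC50 taken from n separate dose-response curves.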

[1] = target: Somatostatin receptor type 4 (Homo sapiens, UniProt P31391); assay: Binding affinity towards cloned human somatostatin 4 (hsst) receptor
[2] = target: Somatostatin receptor type 2 (Homo sapiens, UniProt P30874); assay: Binding affinity towards cloned human somatostatin 2 (hsst) receptor
Outline: (§1)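 Membranes from CHO-K1 cells stably transfected with the human receptor subtype (calcium phosphate transfection, G418 selection), homogenised and washed in Tris-HCl. Separated by filtration on PEI-soaked GF/C filters; nonspecific binding with 1.0 µM SRIF.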

[3] = target: Somatostatin receptor type 1 (Homo sapiens, UniProt P30872); assay: Binding affinity towards cloned human somatostatin 1 (hsst) receptor; outline: as §1
[4] = target: Somatostatin receptor type 3 (Homo sapiens, UniProt P32745); assay: Binding affinity towards cloned human somatostatin 3 (hsst) receptor; outline: as §1
[5] = target: Somatostatin receptor type 5 (Homo sapiens, UniProt P35346); assay: Binding affinity towards cloned human somatostatin 5 (hsst) receptor; outline: as §1
Somatostatin receptor type 5, sequence (P35346 whole entry): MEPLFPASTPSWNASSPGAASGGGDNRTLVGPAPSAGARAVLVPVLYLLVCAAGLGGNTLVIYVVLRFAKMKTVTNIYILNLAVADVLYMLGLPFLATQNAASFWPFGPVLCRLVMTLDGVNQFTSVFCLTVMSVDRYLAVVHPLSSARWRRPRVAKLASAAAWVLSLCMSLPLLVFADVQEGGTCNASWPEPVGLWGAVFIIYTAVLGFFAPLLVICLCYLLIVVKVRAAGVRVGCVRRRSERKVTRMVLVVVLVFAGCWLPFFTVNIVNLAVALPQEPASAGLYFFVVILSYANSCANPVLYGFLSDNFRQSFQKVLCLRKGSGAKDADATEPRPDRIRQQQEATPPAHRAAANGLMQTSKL

Somatostatin receptor type 4, sequence (P31391 whole entry): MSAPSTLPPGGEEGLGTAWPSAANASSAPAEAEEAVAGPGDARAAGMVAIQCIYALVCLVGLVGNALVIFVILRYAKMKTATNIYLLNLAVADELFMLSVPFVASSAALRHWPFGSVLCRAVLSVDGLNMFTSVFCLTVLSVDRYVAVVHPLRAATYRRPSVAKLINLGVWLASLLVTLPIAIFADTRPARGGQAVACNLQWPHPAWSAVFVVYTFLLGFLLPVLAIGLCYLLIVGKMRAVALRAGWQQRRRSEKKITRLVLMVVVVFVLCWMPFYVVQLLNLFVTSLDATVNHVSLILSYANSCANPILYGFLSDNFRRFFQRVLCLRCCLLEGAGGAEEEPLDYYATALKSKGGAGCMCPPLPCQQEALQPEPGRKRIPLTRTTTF
Somatostatin receptor type 3, sequence (P32745 whole entry): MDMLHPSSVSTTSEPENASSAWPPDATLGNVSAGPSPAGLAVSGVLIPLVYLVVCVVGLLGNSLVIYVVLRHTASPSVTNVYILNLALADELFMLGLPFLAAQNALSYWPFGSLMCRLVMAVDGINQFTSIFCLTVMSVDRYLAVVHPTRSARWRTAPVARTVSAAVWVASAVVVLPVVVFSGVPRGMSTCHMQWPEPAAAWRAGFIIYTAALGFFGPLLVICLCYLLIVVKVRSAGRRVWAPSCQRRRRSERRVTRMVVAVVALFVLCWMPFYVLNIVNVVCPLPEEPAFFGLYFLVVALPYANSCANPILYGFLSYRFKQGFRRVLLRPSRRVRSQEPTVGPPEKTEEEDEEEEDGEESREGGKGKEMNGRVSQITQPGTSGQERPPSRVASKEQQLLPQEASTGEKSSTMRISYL
Somatostatin receptor type 1, sequence (P30872 whole entry): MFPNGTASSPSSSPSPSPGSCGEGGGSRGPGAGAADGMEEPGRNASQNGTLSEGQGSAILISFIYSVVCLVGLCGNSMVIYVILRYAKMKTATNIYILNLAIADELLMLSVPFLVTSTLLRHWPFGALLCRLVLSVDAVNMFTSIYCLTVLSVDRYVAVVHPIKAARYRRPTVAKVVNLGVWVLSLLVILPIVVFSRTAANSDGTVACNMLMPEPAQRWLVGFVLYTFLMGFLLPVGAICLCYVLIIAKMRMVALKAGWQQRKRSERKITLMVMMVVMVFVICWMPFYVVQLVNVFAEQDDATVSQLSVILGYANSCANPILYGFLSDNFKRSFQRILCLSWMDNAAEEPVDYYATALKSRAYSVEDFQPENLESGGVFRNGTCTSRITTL
Somatostatin receptor type 2, sequence (P30874 whole entry): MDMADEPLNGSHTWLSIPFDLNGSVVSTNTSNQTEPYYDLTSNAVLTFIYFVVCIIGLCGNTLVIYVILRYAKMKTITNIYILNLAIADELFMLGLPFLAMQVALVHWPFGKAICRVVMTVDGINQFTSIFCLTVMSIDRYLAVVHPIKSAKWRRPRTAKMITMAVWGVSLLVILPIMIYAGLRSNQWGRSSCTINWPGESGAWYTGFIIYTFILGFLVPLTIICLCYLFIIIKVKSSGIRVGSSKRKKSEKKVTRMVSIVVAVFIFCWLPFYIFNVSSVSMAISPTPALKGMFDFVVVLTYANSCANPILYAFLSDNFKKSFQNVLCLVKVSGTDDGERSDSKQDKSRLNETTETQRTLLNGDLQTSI

| SMILES | IC50 (Somatostatin receptor) | IC50 [1] | Ki [2] | IC50 [3] | IC50 [4] | Ki [5] |
| --- | --- | --- | --- | --- | --- | --- |
| C[C@@H](O)[C@@H]1NC(=O)[C@H](CCCCN)NC(=O)[C@@H](Cc2c[nH]c3ccccc23)NC(=O)[C@H](Cc2ccc(O)cc2)NC(=O)[C@H](NC(=O)[C@H](N)Cc2ccc3ccccc3c2)CSSC[C@@H](C(=O)N[C@@H](Cc2ccc3ccccc3c2)C(N)=O)NC1=O | 180000 nM | 605 nM | 202 nM | 1040 nM |  |  |
| C[C@@H](O)[C@H](NC(=O)[C@@H]1CSSC[C@@H](NC(=O)[C@@H](N)Cc2ccccc2)C(=O)N[C@@H](Cc2cccnc2)C(=O)N[C@H](Cc2c[nH]c3ccccc23)C(=O)N[C@@H](CCCCN)C(=O)N[C@@H]([C@@H](C)O)C(=O)N1)C(N)=O | 905 nM | 1000 nM | 291 nM | 1000 nM | 934 nM | 2360 nM |
| C[C@@H](O)[C@H](NC(=O)[C@@H]1CSSC[C@@H](NC(=O)[C@@H](N)Cc2ccc(O)cc2)C(=O)N[C@@H](Cc2cccnc2)C(=O)N[C@H](Cc2c[nH]c3ccccc23)C(=O)N[C@@H](CCCCN)C(=O)N[C@@H]([C@@H](C)O)C(=O)N1)C(N)=O | 98650 nM | 1000 nM | 1000 nM | 1000 nM | 1380 nM |  |
| CC(C)[C@@H]1NC(=O)[C@H](CCCCN)NC(=O)[C@@H](Cc2c[nH]c3ccccc23)NC(=O)[C@H](Cc2ccc(O)cc2)NC(=O)[C@H](NC(=O)[C@@H](N)Cc2ccc(O)cc2)CSSC[C@@H](C(=O)N[C@H](Cc2ccc3ccccc3c2)C(N)=O)NC1=O | 64.8 nM |  |  |  |  |  |
| CC(=O)N[C@@H](Cc1ccc2ccccc2c1)C(=O)N[C@@H]1CSSC[C@@H](C(=O)N[C@@H](Cc2ccc3ccccc3c2)C(N)=O)NC(=O)[C@H](C(C)C)NC(=O)[C@H](CCCCN)NC(=O)[C@@H](Cc2c[nH]c3ccccc23)NC(=O)[C@H](Cc2ccc(O)cc2)NC1=O (Ac-[2Nal][dC]Y[dW]KVC[2Nal]-NH2; disulfide 2-7) | 56.7 nM | 1000 nM | 48.2 nM | 1020 nM | 144 nM | 130 nM |
| CC(C)[C@@H]1NC(=O)[C@H](CCCCN)NC(=O)[C@@H](Cc2c[nH]c3ccccc23)NC(=O)[C@H](Cc2cccnc2)NC(=O)[C@H](NC(=O)[C@@H](N)Cc2ccccc2)CSSC[C@@H](C(=O)N[C@@H](Cc2ccc3ccccc3c2)C(N)=O)NC1=O (H-F[dC][3Pal][dW]KVC[2Nal]-NH2; disulfide 2-7) | 58 nM | 1000 nM | 123 nM | 535 nM | 373 nM | 769 nM |
| CC(C)[C@@H]1NC(=O)[C@H](CCCCN)NC(=O)[C@@H](Cc2c[nH]c3ccccc23)NC(=O)[C@H](Cc2c[nH]cn2)NC(=O)[C@H](NC(=O)[C@@H](N)Cc2ccc3ccccc3c2)CSSC[C@@H](C(=O)N[C@@H](Cc2ccc3ccccc3c2)C(N)=O)NC1=O (H-[2Nal][dC]H[dW]KVC[2Nal]-NH2; disulfide 2-7) | 53 nM | 943 nM | 82.5 nM | 1000 nM | 68 nM | 501 nM |
| CC(C)[C@@H]1NC(=O)[C@H](CCCCN)NC(=O)[C@@H](Cc2c[nH]c3ccccc23)NC(=O)[C@H](Cc2cccnc2)NC(=O)[C@H](NC(=O)[C@@H](N)Cc2ccc3ccccc3c2)CSSC[C@@H](C(=O)N[C@@H](Cc2ccc3ccccc3c2)C(N)=O)NC1=O (H-[2Nal][dC][3Pal][dW]KVC[2Nal]-NH2; disulfide 2-7) | 15.1 nM | 1000 nM | 75.9 nM | 506 nM | 171 nM | 524 nM |
| CC(C)[C@@H]1NC(=O)[C@H](CCCCN)NC(=O)[C@@H](Cc2c[nH]c3ccccc23)NC(=O)[C@H](Cc2ccc(O)cc2)NC(=O)[C@H](NC(=O)[C@H](N)Cc2ccc(-c3ccccc3)cc2)CSSC[C@@H](C(=O)N[C@@H](Cc2ccc3ccccc3c2)C(N)=O)NC1=O (H-[dBip][dC]Y[dW]KVC[2Nal]-NH2; disulfide 2-7) | 810 nM | 1000 nM | 793 nM | 1440 nM | 466 nM | 243 nM |

Now from value to compound:

| IC50 (Somatostatin receptor) | IC50 [1] | Ki [2] | IC50 [3] | IC50 [4] | Ki [5] | SMILES |
| --- | --- | --- | --- | --- | --- | --- |
| 280 nM | 1000 nM | 46.1 nM | 1000 nM | 2280 nM | 1250 nM | CC(C)[C@@H]1NC(=O)[C@H](CCCCN)NC(=O)[C@@H](Cc2c[nH]c3ccccc23)NC(=O)[C@H](Cc2ccc(O)cc2)NC(=O)[C@H](NC(=O)[C@@H](N)Cc2ccc3ccccc3c2)CSSC[C@@H](C(=O)N[C@H](Cc2ccc3ccccc3c2)C(N)=O)NC1=O |
| 375 nM |  |  |  |  |  | CC(C)[C@@H]1NC(=O)[C@H](CCCCN)NC(=O)[C@@H](Cc2c[nH]c3ccccc23)NC(=O)[C@H](Cc2ccc(O)cc2)NC(=O)[C@H](NC(=O)[C@H](N)Cc2ccc3ccccc3c2)CSSC[C@H](C(=O)N[C@H](Cc2ccc3ccccc3c2)C(N)=O)NC1=O |
| 50 nM |  |  |  |  |  | CC(C)[C@@H]1NC(=O)[C@H](CCCCN)NC(=O)[C@@H](Cc2c[nH]c3ccccc23)NC(=O)[C@H](Cc2ccc(O)cc2)NC(=O)[C@H](NC(=O)[C@@H](N)Cc2ccc3ccccc3c2)CSSC[C@@H](C(=O)N[C@@H](Cc2ccc(O)cc2)C(N)=O)NC1=O (H-[2Nal][dC]Y[dW]KVCY-NH2; disulfide 2-7) |
| 3030 nM | 2840 nM | 706 nM | 1000 nM | 1130 nM | 1840 nM | CC(C)[C@H](NC(=O)[C@H](CCCCN)NC(=O)[C@@H](Cc1c[nH]c2ccccc12)NC(=O)[C@H](Cc1ccc(O)cc1)NC(=O)[C@@H](Cc1ccc(Cl)cc1)NC(=O)[C@@H](N)Cc1ccc2ccccc2c1)C(=O)N[C@@H](Cc1ccccc1)C(=O)N[C@H](C(N)=O)[C@@H](C)O (H-[2Nal][dPhe(4-Cl)]Y[dW]KVFT-NH2) |
| 3960 nM | 1000 nM | 144 nM | 1000 nM | 89.9 nM | 21.6 nM | CC(C)[C@H](NC(=O)[C@H](CCCCN)NC(=O)[C@@H](Cc1c[nH]c2ccccc12)NC(=O)[C@H](Cc1ccc(O)cc1)NC(=O)[C@@H](Cc1ccc(Cl)cc1)NC(=O)[C@H](N)Cc1ccc2ccccc2c1)C(=O)N[C@@H](Cc1ccccc1)C(=O)N[C@H](C(N)=O)[C@@H](C)O (H-[d2Nal][dPhe(4-Cl)]Y[dW]KVFT-NH2) |
| 1360 nM | 312 nM | 68.5 nM | 494 nM | 292 nM | 744 nM | CC(C)[C@@H]1NC(=O)[C@H](CCCCN)NC(=O)[C@@H](Cc2c[nH]c3ccccc23)NC(=O)[C@H](Cc2ccc(O)cc2)NC(=O)[C@@H](NC(=O)[C@H](N)Cc2ccc3ccccc3c2)CSSC[C@H](C(=O)N[C@@H](Cc2ccc3ccccc3c2)C(N)=O)NC1=O (stereo in doubt; 23) |
